Neddylation inh – inhibitors of human cullin neddylation. 360,000 compounds, 0.58% hits. AID 651699. P61081+Q13564. inhibition, % at 25 µM. TR-FRET cullin neddylation, biochemical; in the data active = inhibition above about 36%
Rpn11 inh – inhibitors of human proteasome Rpn11. O00487. human 26S proteasome, Ub4-pepOG fluorescence polarization; 20S core pre-blocked with epoxomicin. inhibition, % at 20 µM. 360,000 compounds, 0.59% hits;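 active = inhibition at 20 µM, scaled to each plate's controls, above about 33%, limit read from the data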
Target sequence (O00487 whole entry, looked up): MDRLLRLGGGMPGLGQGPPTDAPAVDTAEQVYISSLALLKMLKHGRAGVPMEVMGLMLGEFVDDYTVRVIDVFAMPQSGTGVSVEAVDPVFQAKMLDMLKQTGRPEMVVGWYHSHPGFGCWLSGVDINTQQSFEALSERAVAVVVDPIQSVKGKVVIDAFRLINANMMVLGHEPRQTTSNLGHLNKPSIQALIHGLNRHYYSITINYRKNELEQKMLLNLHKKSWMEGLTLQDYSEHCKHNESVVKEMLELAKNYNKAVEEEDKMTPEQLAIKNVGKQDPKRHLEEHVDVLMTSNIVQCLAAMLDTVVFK
PREPL inh – human PREPL enzyme inhibition; Q4J6C6; recombinant PREPL, fluorescence polarization activity-based probe; inhibition, % at 5.96 µM; 320,000 compounds, 0.68% hits; AID 2751; in the data active = inhibition above about 43%;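 also: 0% = enzyme with DMSO and 100% = wells lacking enzyme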
CSN deneddyl inh – inhibitors of human CSN-mediated cullin deneddylation; Q92905; Purified CSN, SCF-Nedd8-OG deneddylation, fluorescence polarization; inhibition, % at 12.5 µM; 360,000 compounds, 0.38% hits; AID 651999;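 active = pattern-corrected inhibition above about 35%, with an unprinted fluorescence ratio check between 0.5 and 1.5, limit read from the data, passing the limit was not always enough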;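 also: 0% = enzyme with substrate and 100% = substrate without enzyme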
Target sequence (Q92905 whole entry, looked up, one chain of several): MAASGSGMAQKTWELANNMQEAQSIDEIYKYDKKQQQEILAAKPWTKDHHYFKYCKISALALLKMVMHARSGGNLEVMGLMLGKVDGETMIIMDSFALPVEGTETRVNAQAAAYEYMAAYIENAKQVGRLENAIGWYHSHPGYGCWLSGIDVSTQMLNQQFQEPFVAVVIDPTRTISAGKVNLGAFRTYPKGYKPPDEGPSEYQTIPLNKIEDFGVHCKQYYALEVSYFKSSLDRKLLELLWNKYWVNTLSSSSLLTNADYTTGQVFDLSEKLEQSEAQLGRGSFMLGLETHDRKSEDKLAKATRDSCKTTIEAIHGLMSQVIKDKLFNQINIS
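Assay system: HEK293T-derived human Csn5 enzyme; quantity: 0.24 nM enzyme; medium: Tris/NaCl/DTT buffer, pH 7.5; also added: substrate SCFSkp2-Nedd8OG, 10 nM; doses: 12.5 µM compound; schedule: 90 min reaction at room temperature; signal: FP; read-out: % inhibition of substrate cleavage by Csn5; benchmarks: substrate-only high control, full reaction low control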
HNF4A DNA FP – change in binding of human HNF4 alpha to DNA; P41235; HNF4a-FITC DNA binding, fluorescence polarization, 1 h; activity change, % at 10 µM; 360,000 compounds, 0.3% hits; in the data active = activity change above about 30%, passing the limit was not always enough
Tb MetRS inh – blocks T. brucei methionyl-tRNA synthetase activity; 360,000 compounds, 0.4% hits; inhibition, % at 11.9 µM; AID 624268; purified T. brucei MetRS, ATP depletion, Kinase-Glo luminescence;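 active = inhibition above a per-plate cutoff of the control wells' mean inhibition plus 3 SD, cut at about 5.5% in these data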;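 also: 0% = DMSO wells median and 100% = median of wells with control inhibitor compound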
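Material – parasite MetRS enzyme · Medium – HEPES-MgCl2-KCl buffer plus DTT, spermine, BSA, pyrophosphatase · Reagent – ATP, methionine and E. coli bulk tRNA substrates · Times – 15 min enzyme-compound preincubation, 2 h reaction, 10 min detection, 25 °C · Measured by – luminescence of leftover ATP · Evaluation – percent inhibition relative to median high and low control wells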
Numbers without * were called inactive. This is a sample that favours compounds with a hit; in the whole collection about 2.4% have one here.

What do the screens show for `Cc1ccc(-c2c(C(=O)N/N=C/c3ccc4c(c3)OCO4)nnn2-c2nonc2N)cc1`?
Neddylation inh: 49.6*; Rpn11 inh: -2.9; PREPL inh: -6.0; CSN deneddyl inh: -4.3; HNF4A DNA FP: -4.3; Tb MetRS inh: 0.7

Results for Fc1ccc(Nc2nc(N3CCOCC3)c3ccccc3n2)cc1 ?
Neddylation inh: 6.8; Rpn11 inh: 6.7; PREPL inh: 15.0; CSN deneddyl inh: -3.4; HNF4A DNA FP: 1.6; Tb MetRS inh: 0.6

What do the screens show for `O=C(CCCSc1nc2ccccc2[nH]1)Nc1ccccc1`?
Neddylation inh: 7.1; Rpn11 inh: -1.9; PREPL inh: -16.7; CSN deneddyl inh: -0.1; HNF4A DNA FP: -1.6; Tb MetRS inh: 1.1

How did CCN(CC)CCOCCn1c(C)ccc1C do in these assays?
Neddylation inh: 8.2; Rpn11 inh: -4.4; CSN deneddyl inh: 1.6; HNF4A DNA FP: 2.4; Tb MetRS inh: -0.2

What do the screens show for `COc1ccc(C)cc1N(C(=O)c1snc(C(N)=O)c1N)C(C(=O)NC1CCCCC1)c1ccc(C)o1` (centres undefined)?
Neddylation inh: 43.9*; Rpn11 inh: 3.1; CSN deneddyl inh: 2.4; HNF4A DNA FP: 2.6; Tb MetRS inh: 0.1

Results for COc1ccc2oc(C(=O)OCC(=O)N(C)CC(=O)Nc3ccc(F)cc3)c(C)c2c1 ?
Neddylation inh: 46.6*; Rpn11 inh: 6.7; PREPL inh: -13.6; CSN deneddyl inh: -1.1; HNF4A DNA FP: -1.1; Tb MetRS inh: -0.1

How did COc1ccc(OC)c(C=NNC(=O)c2ccc(NS(=O)(=O)c3cccs3)cc2)c1 do in these assays?
Neddylation inh: 54.7*; Rpn11 inh: 5.8; PREPL inh: -3.2; CSN deneddyl inh: 1.9; HNF4A DNA FP: 5.4; Tb MetRS inh: 0.2

Results for Cc1ccc2nc(-c3ccc4c(c3)OCCO4)cc(C(=O)O)c2c1 ?
Neddylation inh: 38.3*; Rpn11 inh: 3.4; PREPL inh: -2.9; CSN deneddyl inh: 1.8; HNF4A DNA FP: -1.0; Tb MetRS inh: -0.5

What do the screens show for `CC(C)C[C@@H](CNCC(=O)[C@H](Cc1ccccc1)NC(=O)c1[nH]cnc1C(=O)N[C@@H](C)CN)NC(=O)c1nc[nH]c1C(=O)N[C@@H](CC(=O)O)C(=O)O`?
Neddylation inh: -8.5; Rpn11 inh: -2.7; CSN deneddyl inh: -1.1; HNF4A DNA FP: 1.6; Tb MetRS inh: -0.2

What do the screens show for `C/C(=N\NC(=O)c1ccc(N2CCCC2=O)cc1)c1ccccc1`?
Neddylation inh: 7.1; Rpn11 inh: -0.2; PREPL inh: 0.8; CSN deneddyl inh: 0.5; HNF4A DNA FP: -1.7; Tb MetRS inh: 0.4

How did CN(Cc1ccccc1)S(=O)(=O)c1ccc(Cl)nc1 do in these assays?
Neddylation inh: -13.2; Rpn11 inh: -1.2; PREPL inh: -5.4; CSN deneddyl inh: 39.6*; HNF4A DNA FP: -2.3; Tb MetRS inh: 0.1

What do the screens show for `Cn1c2c(sc1=O)CCC2`?
Neddylation inh: 0.0; Rpn11 inh: -2.9; CSN deneddyl inh: -2.5; HNF4A DNA FP: -1.1; Tb MetRS inh: -0.2

What do the screens show for `CCN(CC)S(=O)(=O)c1cc(C(=O)Nc2ccncc2)ccc1Cl`?
Neddylation inh: 6.7; Rpn11 inh: -1.4; PREPL inh: 6.1; CSN deneddyl inh: 3.0; HNF4A DNA FP: -0.2; Tb MetRS inh: 0.5

What do the screens show for `C=CCOc1ccc(CNC(C)(C)C)cc1OC`?
Neddylation inh: -13.4; Rpn11 inh: 2.3; PREPL inh: -4.3; CSN deneddyl inh: -3.6; HNF4A DNA FP: 50.9*; Tb MetRS inh: 0.0

Results for COC(=O)CCC(=O)OC1(C)C(=O)C2=CN(CCc3ccccn3)C(c3ccc(OC)cc3)=CC2=C(Br)C1=O (centres undefined) ?
Neddylation inh: 0.8; Rpn11 inh: -13.5; PREPL inh: 43.9*; CSN deneddyl inh: -3.3; HNF4A DNA FP: -3.0; Tb MetRS inh: -0.1

Results for CCN1CCN(C(=O)c2cnn3c(C(F)F)cc(-c4ccc(C)cc4)nc23)CC1 ?
Neddylation inh: 47.8*; Rpn11 inh: -1.3; PREPL inh: 8.0; CSN deneddyl inh: 0.3; HNF4A DNA FP: -1.8; Tb MetRS inh: 0.0

What do the screens show for `Nc1ccc2nc(N3CCOCC3)sc2c1`?
Neddylation inh: -3.2; Rpn11 inh: 9.6; PREPL inh: 46.5*; CSN deneddyl inh: -1.9; HNF4A DNA FP: 5.4; Tb MetRS inh: -0.7

What do the screens show for `Cn1ccc2c(-c3ccc4c(c3)OCCO4)cc3c(c21)C1CCC3C1` (centres undefined)?
Neddylation inh: inactive; Rpn11 inh: 1.2; CSN deneddyl inh: 116.8*; HNF4A DNA FP: 1.6; Tb MetRS inh: -0.7

What do the screens show for `Cc1cccc(C(=O)NNC(=O)c2cc3cc4ccccc4nc3s2)c1`?
Neddylation inh: 11.0; Rpn11 inh: -2.0; PREPL inh: -8.9; CSN deneddyl inh: 6.7; HNF4A DNA FP: -2.8; Tb MetRS inh: -1.2

What do the screens show for `N#C/C(=C\c1ccccc1[N+](=O)[O-])C(=O)NCc1ccccc1`?
Neddylation inh: -18.9; Rpn11 inh: -49.4; PREPL inh: 0.2; CSN deneddyl inh: -4.8; HNF4A DNA FP: 2.5; Tb MetRS inh: 0.2

How did Cc1nnc2ccc(-c3ccc(NS(=O)(=O)c4ccc(Cl)s4)cc3)nn12 do in these assays?
Neddylation inh: 41.0*; Rpn11 inh: 5.4; PREPL inh: 12.5; CSN deneddyl inh: -0.8; HNF4A DNA FP: 1.3; Tb MetRS inh: -0.3

What do the screens show for `COCCNC(=O)/C(C#N)=C/c1c(N2CCN(c3ccccc3)CC2)nc2ccccn2c1=O`?
Rpn11 inh: -4.8; PREPL inh: 13.8; CSN deneddyl inh: 1.6; HNF4A DNA FP: 2.9; Tb MetRS inh: -0.5

How did COc1ccc2ccc3c(c2c1)N=CC1(O3)N(C)c2ccccc2C1(C)C (centres undefined) do in these assays?
Neddylation inh: 42.6*; Rpn11 inh: -0.8; PREPL inh: 17.2; CSN deneddyl inh: 4.7; HNF4A DNA FP: 0.0; Tb MetRS inh: 0.7

Results for Cc1cc(=O)oc2cc(OCc3ccc(C(=O)OCC(=O)N(C)C4CCS(=O)(=O)C4)cc3)ccc12 (centres undefined) ?
Neddylation inh: 34.6; Rpn11 inh: 1.5; PREPL inh: 18.1; CSN deneddyl inh: 2.5; HNF4A DNA FP: 2.9; Tb MetRS inh: 0.0

How did C[C@@H]1CN([C@H](C)CO)C(=O)CCCn2cc(nn2)CO[C@H]1CN(C)S(=O)(=O)c1cccc(F)c1 do in these assays?
Neddylation inh: -4.0; Rpn11 inh: -0.3; CSN deneddyl inh: -1.5; HNF4A DNA FP: -2.8; Tb MetRS inh: -0.1

Results for COc1ccc(O)c(/C=N/NC(=O)CCC(=O)Nc2ccc(C)cc2)c1 ?
Neddylation inh: 23.7; Rpn11 inh: 1.2; PREPL inh: 1.0; CSN deneddyl inh: -3.8; HNF4A DNA FP: 1.5; Tb MetRS inh: -1.1

What do the screens show for `CN1OC[C@@H]2CN(S(=O)(=O)c3cccc4ccccc34)[C@H](c3ccc(-c4cccnc4)cc3)C[C@@H]21`?
Neddylation inh: -1.9; Rpn11 inh: 2.3; CSN deneddyl inh: 4.7; HNF4A DNA FP: 0.7; Tb MetRS inh: -0.6

What do the screens show for `CCC/C=C/c1ccc(CN2C(C)C(=O)N(Cc3cn(CCC4OCCO4)nn3)CCS2(=O)=O)cc1` (centres undefined)?
Neddylation inh: 4.5; Rpn11 inh: 6.6; CSN deneddyl inh: 2.3; HNF4A DNA FP: 0.5; Tb MetRS inh: -0.9

Bioassay records deposited in PubChem BioAssay by several laboratories.
